The source of these data is paper PMC11827156 (Malaria Journal, 2025).

For series [1], the system named is P. falciparum 3D7. As to conditions: cited from earlier work.
In series [2] the test system is knockout parasites (PfSR25−). As to conditions: cited from earlier work.
The next series concerns P. falciparum. As to conditions: read-out: IC50, antimalarial activity; cited from earlier work.
Series [3] concerns P. falciparum gametocytes. As to conditions: read-out: IC50 against P. falciparum gametocytes; cited from earlier work.
A further series deals with HEK293 cells. As to the kind of experiment: Cytotoxicity of the compounds in HEK293 cells. The series is classed as cell-based, human. As to conditions: MTT, 72 h, 0.0019–2 µM. The essentials: (§1)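 HEK293 cells (passages 7–12, grown in DMEM with 10% FBS and penicillin/streptomycin at 37 °C, 5% CO₂) were trypsinized and seeded at 10^4 cells/well. They were exposed to test compound or DMSO vehicle for 72 h. MTT (5 mg/mL reagent) was then added for 3 h, and the formazan was dissolved in DMSO. Absorbance was read at 570 nm and dose–response curves were fitted. Each condition was run in triplicate in 3 independent experiments.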

A short description of series [4]: Cytotoxicity of the compounds in HEK293 cells. The series is classed as cell-based, human. As to conditions: human, HEK293 cells. The essentials: as §1
Series [5] deals with P. falciparum PfSR25− (serpentine receptor 25 knockout strain). As to the kind of experiment: Comparative IC50 screening, 3D7 versus serpentine receptor 25 knockout strain. As to conditions: 72 h, 0.0019–2 µM, Student's t test. The series is classed as cell-based, Plasmodium falciparum. Put shortly: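 Asynchronous 3D7 and PfSR25− cultures (37 °C, 90% N2/5% O2/5% CO2) at 0.3% parasitaemia and 2% haematocrit were exposed for 72 h to eleven final concentrations. Controls were 0.13% DMSO and chloroquine 0.2441–250 nM. Cells were stained with SYBR Green-I (1:10,000) plus MitoTracker Deep Red (50 nM) for 20 min at 37 °C and read by flow cytometry. Survival was taken relative to DMSO, in triplicate over three experiments. IC50 ± SEM came from dose–response curves.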

The subject of series [6] is P. falciparum 3D7. The series is classed as cell-based, Plasmodium falciparum.
The subject of series [7] is Plasmodium falciparum 3D7. As to the kind of experiment: Drug effects on erythrocytic cycle phases in synchronized cultures. The series is classed as cell-based. The essentials: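 Sorbitol-synchronized P. falciparum 3D7 at 1% parasitaemia and 2% haematocrit received test compound (150 nM), chloroquine (150 nM) or 0.1% DMSO at 0, 12 or 24 h post-synchronization. Samples were taken at 12, 24, 36 and 48 h and stained for 30 min in HEPES-buffered Hank's with 1 µM Hoechst and […] thiazole orange. Flow cytometry gated rings, trophozoites and schizonts on DNA/RNA signal. Data are mean ± SD from one triplicate experiment.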

The mark [8] stands for this setting: Plasmodium falciparum, 3D7, 72 h, read-out: IC50 (nM) 3D7, Table 1, asynchronous culture, 72 h, 0.0019–2 µM, ± standard error of the mean.

Like-named read-outs stand apart in the source and are kept apart here.

With Melatotosil, in the series on P. falciparum 3D7 [1], the “action on melatonin in the cell cycle of P. falciparum 3D7” value was “blocks the action of melatonin in the cell cycle of P. falciparum 3D7”.
With `Clc1ccc2c(N3CCN(CCCN4CCN(c5ccnc6cc(Cl)ccc56)CC4)CC3)ccnc2c1` [piperaquine], the “susceptibility of PfSR25−” value in [2] is listed as “increased susceptibility”.
Take `CCCN(CCC)C1CCc2cccc(O)c2C1` (centres unmarked) [8-OH-DPAT, 8-hydroxy-N-(di-n-propyl)-aminotetralin]: in the series with P. falciparum, the half-maximal inhibitory concentration (IC50) (in general, the concentration that gives 50% inhibition) is 400 nM.
`CN(CCCNCc1cccc2ccccc12)CCCNCc1cccc2ccccc12.Cl` [TCMDC-137905, Cl.CN(CCCNCc1cccc2ccccc12)CCCNCc1cccc2ccccc12]: the IC50 in series [3] is 230 nM; in the series with P. falciparum 3D7 [6] (setting [8]), 91.1 ± 18.4 nM; with P. falciparum 3D7 [6] (Plasmodium falciparum, 3D7, read-out: IC50 nM 3D7, Table 2) it was 91.1 nM. The “cytotoxic activity in HEK293 cells” value in the series with HEK293 cells was “exhibited cytotoxic activity in HEK293 cells”. Besides, in series [4], the CC50 (usually the concentration giving 50% cytotoxicity) at 72 h worked out at 5550 nM. Also, the “difference of IC50 between 3D7 and PfSR25−” value in [5] is “none of the compounds tested were significantly different between the two strains”.
As for `CC(Cc1ccc(NC(=O)c2ccc(CNCCc3ccccc3)cc2)cc1)NCCc1cccc(Cl)c1.Cl` (centres unmarked) [TCMDC-139867, Cl.CC(Cc1ccc(NC(= O)c2ccc(CNCCc3ccccc3)cc2)cc1)NCCc1cccc(Cl)c1], in the series with HEK293 cells, the “cytotoxic activity in HEK293 cells” value was “exhibited cytotoxic activity in HEK293 cells”. Further, in the series with HEK293 cells (read-out: CC50 nM HEK293), the CC50 is 1280 nM. For the same molecule, the “difference of IC50 between 3D7 and PfSR25−” value in [5] was “none of the compounds tested were significantly different between the two strains”. The IC50 with P. falciparum 3D7 [6] (read-out: IC50 nM 3D7, Table 2) is 57.4 nM; with P. falciparum 3D7 [6] (read-out: IC50 (nM) 3D7, Table 1, asynchronous culture, 72 h, 0.0019–2 µM, ± standard error of the mean), 57.4 ± 12.2 nM.
As to `CCCCN(CCCC)CC(O)c1cc(Cl)cc2c1-c1ccc(Cl)cc1/C2=C/c1ccc(Cl)cc1` (centres unmarked) [lumefantrine], the “susceptibility of PfSR25−” value in series [2] is given as “increased susceptibility”.
In the case of `CCN(CC)CCCC(C)Nc1ccnc2cc(Cl)ccc12` (centres unmarked) [Chloroquine, reference compound], in series [7] (150 nM added 12 h after synchronization, % parasitaemia, n = 3), the “ring phase parasites at the 36 h time point” value is 0.30 ± 0.17%. Besides, the “parasitaemia at the 36 h time point” value in series [7] (150 nM added 12 h after synchronization, n = 3) is reported as 1.55 ± 0.87%. In addition, the “parasites developed into schizonts at the 24 h time point” value in [7] (added at 0 h, control 18%) is on record as “less than 0.5%”. In [2] (exposure for 24 h), the “parasitaemia of knockout parasites (PfSR25−) versus wild-type (3D7)” value is “significantly reduced parasitaemia compared with that of wild-type parasites (3D7)”. In the series with P. falciparum 3D7 [6] (setting [8]), the IC50 was determined as 11.3 ± 0.7 nM.
